Test results reported in ChEMBL document CHEMBL3992564, “Design and synthesis of novel, potent and selective hypoxanthine analogs as adenosine A1 receptor antagonists and their biological evaluation” (Bioorg Med Chem, 2017).

Tests used:
[1] = target: T1, Adenosine receptor A3 (Homo sapiens) (UniProt P0DMS8); experiment: Displacement of [3H]HEMADO from human adenosine A3 receptor expressed in HEK293 cell membranes at 1 uM after 90 mins relative to control
T1 sequence (whole entry): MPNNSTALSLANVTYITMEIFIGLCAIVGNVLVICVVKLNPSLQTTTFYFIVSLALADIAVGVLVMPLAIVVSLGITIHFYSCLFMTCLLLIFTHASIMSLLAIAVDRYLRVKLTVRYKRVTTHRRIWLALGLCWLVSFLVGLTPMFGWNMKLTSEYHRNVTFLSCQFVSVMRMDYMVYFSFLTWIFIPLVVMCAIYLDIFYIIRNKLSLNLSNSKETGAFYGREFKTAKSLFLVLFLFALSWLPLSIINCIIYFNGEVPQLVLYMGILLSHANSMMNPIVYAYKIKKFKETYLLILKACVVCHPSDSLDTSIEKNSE
Procedure, shortened: (§1)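 Membranes from HEK-293 cells stably transfected with human receptor, pre-treated with adenosine deaminase. Radioligands: 1 nM [3H]DPCPX (A1), 1 nM [3H]ZM241385 (A2A), 1.6 nM [3H]MRS-1754 (A2B), 2 nM [3H]HEMADO (A3). Buffers: Tris pH 7.4 (A1, A2A, A3) or pH 6.5 (A2B), with ADA. Incubated 90 min at room temperature, then filtered. Nonspecific binding defined with 100 µM NECA. Ki from 8 concentrations run in triplicate.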

[2] = Drug metabolism assessed as hydroxylation at C-8 cyclopentyl by metabolic soft spot analysis; format: physicochemical
Adenosine receptor A3 = target: T2, Adenosine receptor A3 (Homo sapiens, UniProt P0DMS8); experiment: Displacement of [3H]HEMADO from human adenosine A3 receptor expressed in HEK293 cell membranes after 90 mins; procedure, shortened: as §1
T2 sequence (P0DMS8 whole entry): T1 sequence (whole entry)

[3] = Ratio of drug level in Wistar rat brain to plasma at 5 mg/kg, po via gavage measured at 1 hr post dose by LC-Ms/MS analysis; format: ADME, organism-based; settings: read-out: BPR
Procedure, shortened: (§2)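 Male Wistar rats, fasted overnight and for 2 h after dosing, given an oral solution at 5 mg/kg (0.5 mg/mL). Vehicle: NMP 10% with Labrasol 30% or PEG-400 20%, in citrate buffer […]. Blood and brain were taken at discrete time points, n = 2 per time point. Brain was homogenized 1:2 in PBS. Samples were precipitated with acetonitrile and run on LC-MS/MS; LLOQ 10 ng/mL.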

[4] = Ratio of drug level in Wistar rat brain to plasma at 5 mg/kg, po via gavage measured at 2 hrs post dose by LC-Ms/MS analysis; format: ADME, organism-based; settings: read-out: BPR; procedure, shortened: as §2
Rattus norvegicus [5] = experiment: Effect on serum Na+ level in Wistar rat at 3 to 30 mg/kg, po via gavage; format: ADME, organism-based; settings: in vivo
Rattus norvegicus [6] = experiment: Effect on serum K+ level in Wistar rat at 3 to 30 mg/kg, po via gavage; format: ADME, organism-based; settings: in vivo

inhibition [1]	Drug metabolism [2]	IC50 (Adenosine receptor A3)	Kp at 1 h [3]	Kp at 2 h [4]	SMILES	Activity (Rattus norvegicus [5])	Activity (Rattus norvegicus [6])
35%	Metabolite_Detected				CCCn1c(Oc2cccnc2C)nc2nc(C3CCCC3)[nH]c2c1=O		
		> 10 µM	0.05	0.05	CCCn1c(Oc2ccc(F)c(F)c2)nc2nc(C3CCCC3)[nH]c2c1=O	Non-Toxic	Non-Toxic
